From ChEMBL document CHEMBL3784976 (J Med Chem, 2016)

Assays:
[1] = Fraction unbound in rat plasma; format: ADME, cell-free
[2] = molecular target: T1, Transient receptor potential cation channel subfamily A member 1 (Homo sapiens, UniProt O75762); test: Antagonist activity at human TRPA1 expressed in tetracycline-inducible T-REx expression system transfected CHO cells assessed as inhibition of AITC-induced Ca2+ influx preincubated for 2 mins followed by AITC addition measured for 2 mins by Fluo-4 dye based FLIPR assay; format: cell-based
T1 sequence (O75762 whole entry): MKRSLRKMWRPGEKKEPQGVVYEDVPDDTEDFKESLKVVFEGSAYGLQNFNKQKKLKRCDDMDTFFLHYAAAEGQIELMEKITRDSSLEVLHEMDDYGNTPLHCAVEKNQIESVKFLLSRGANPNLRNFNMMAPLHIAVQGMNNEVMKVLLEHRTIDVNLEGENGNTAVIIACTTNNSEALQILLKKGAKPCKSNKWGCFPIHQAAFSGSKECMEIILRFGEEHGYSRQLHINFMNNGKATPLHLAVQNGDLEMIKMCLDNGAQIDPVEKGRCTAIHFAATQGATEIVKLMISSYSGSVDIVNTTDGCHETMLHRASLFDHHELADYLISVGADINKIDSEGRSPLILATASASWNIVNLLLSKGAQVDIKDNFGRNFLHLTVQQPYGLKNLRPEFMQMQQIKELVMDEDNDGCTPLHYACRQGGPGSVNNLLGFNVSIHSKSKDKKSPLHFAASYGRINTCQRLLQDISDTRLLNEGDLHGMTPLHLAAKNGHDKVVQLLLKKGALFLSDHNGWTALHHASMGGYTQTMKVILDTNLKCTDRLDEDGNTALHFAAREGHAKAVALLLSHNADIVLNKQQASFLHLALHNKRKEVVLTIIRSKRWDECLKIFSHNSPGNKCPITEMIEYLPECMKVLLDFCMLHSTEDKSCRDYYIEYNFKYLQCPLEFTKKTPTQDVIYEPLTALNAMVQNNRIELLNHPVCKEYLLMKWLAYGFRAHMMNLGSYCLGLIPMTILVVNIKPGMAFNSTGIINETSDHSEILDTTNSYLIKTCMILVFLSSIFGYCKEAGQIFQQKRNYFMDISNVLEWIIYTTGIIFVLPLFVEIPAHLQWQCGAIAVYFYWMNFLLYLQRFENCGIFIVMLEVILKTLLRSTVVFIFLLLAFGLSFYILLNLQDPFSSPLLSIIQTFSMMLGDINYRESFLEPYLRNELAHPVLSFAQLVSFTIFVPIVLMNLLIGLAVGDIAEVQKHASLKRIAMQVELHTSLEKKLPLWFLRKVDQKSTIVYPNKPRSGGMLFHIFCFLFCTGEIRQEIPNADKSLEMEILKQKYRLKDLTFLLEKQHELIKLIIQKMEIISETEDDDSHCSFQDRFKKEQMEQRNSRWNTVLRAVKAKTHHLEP

[3] = molecular target: T2, Transient receptor potential cation channel subfamily A member 1 (Rattus norvegicus, UniProt Q6RI86); test: Antagonist activity at rat TRPA1 expressed in tetracycline-inducible T-REx expression system transfected CHO cells assessed as inhibition of AITC-induced Ca2+ influx preincubated for 2 mins followed by AITC addition measured for 2 mins by Fluo-4 dye based FLIPR assay; format: cell-based
T2 sequence (Q6RI86 whole entry): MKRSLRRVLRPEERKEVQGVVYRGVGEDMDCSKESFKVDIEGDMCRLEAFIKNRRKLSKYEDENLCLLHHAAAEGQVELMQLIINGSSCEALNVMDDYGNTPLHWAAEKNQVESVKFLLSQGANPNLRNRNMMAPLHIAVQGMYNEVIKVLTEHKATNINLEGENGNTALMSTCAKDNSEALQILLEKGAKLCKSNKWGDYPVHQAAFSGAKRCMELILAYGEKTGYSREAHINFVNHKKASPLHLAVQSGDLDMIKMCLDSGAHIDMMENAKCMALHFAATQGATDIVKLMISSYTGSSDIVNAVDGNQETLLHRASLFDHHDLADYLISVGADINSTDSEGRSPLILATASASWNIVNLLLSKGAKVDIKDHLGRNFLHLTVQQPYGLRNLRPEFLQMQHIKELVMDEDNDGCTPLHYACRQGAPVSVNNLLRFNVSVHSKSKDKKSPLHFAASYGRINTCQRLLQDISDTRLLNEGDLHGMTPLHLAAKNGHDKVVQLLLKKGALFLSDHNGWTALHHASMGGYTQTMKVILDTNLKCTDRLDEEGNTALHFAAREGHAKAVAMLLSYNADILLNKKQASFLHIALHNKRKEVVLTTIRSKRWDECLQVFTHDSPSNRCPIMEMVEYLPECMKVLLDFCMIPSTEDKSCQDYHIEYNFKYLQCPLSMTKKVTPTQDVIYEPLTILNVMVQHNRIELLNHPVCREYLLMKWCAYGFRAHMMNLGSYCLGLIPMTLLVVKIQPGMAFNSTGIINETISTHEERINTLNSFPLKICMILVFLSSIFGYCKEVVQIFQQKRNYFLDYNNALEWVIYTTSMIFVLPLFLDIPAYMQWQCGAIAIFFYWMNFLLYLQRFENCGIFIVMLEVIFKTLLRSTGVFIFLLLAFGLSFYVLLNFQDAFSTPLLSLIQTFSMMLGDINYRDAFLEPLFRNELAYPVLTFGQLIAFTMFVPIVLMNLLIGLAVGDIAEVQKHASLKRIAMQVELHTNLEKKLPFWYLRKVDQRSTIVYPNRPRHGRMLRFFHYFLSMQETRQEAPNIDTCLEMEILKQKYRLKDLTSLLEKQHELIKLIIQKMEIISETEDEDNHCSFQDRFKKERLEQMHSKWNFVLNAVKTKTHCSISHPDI

[4] = Apparent intrinsic clearance in rat liver microsomes; format: ADME; settings: read-out: CLH(app)
[5] = Apparent intrinsic clearance in human liver microsomes; format: ADME; settings: read-out: CLH(app)
Liver microsome [6] = test: Drug metabolism in rat liver microsomes assessed as 3-((3-(2-(4-Chlorophenyl)-2-hydroxyethyl)-1,2,4-oxadiazol-5-yl)-methyl)pyrido[2,3-d]pyrimidin-4(3H)-one formation; format: ADME
Liver microsome [7] = test: Drug metabolism in human liver microsomes assessed as 3-((3-(2-(4-Chlorophenyl)-2-hydroxyethyl)-1,2,4-oxadiazol-5-yl)-methyl)pyrido[2,3-d]pyrimidin-4(3H)-one formation; format: ADME
[8] = molecular target: T2, Transient receptor potential cation channel subfamily A member 1; test: Antagonist activity at rat TRPA1 expressed in tetracycline-inducible T-REx expression system transfected CHO cells assessed as inhibition of AITC-induced 45Ca2+ uptake preincubated for 1 min followed by AITC addition measured after 12 mins; format: cell-based
[9] = molecular target: T1, Transient receptor potential cation channel subfamily A member 1; test: Antagonist activity at human TRPA1 expressed in tetracycline-inducible T-REx expression system transfected CHO cells assessed as inhibition of AITC-induced 45Ca2+ uptake preincubated for 1 min followed by AITC addition measured after 12 mins; format: cell-based
[10] = molecular target: T2, Transient receptor potential cation channel subfamily A member 1; test: Agonist activity at rat TRPA1 expressed in tetracycline-inducible T-REx expression system transfected CHO cells by 45Ca2+ uptake assay; format: cell-based
[11] = molecular target: T1, Transient receptor potential cation channel subfamily A member 1; test: Agonist activity at human TRPA1 expressed in tetracycline-inducible T-REx expression system transfected CHO cells by 45Ca2+ uptake assay; format: cell-based
[12] = Clearance in rat at 0.5 mg/kg, iv as single dose; format: ADME, organism-based; settings: in vivo
[13] = Volume of distribution at steady state in rat at 0.5 mg/kg, iv as single dose; format: ADME, organism-based; settings: in vivo, read-out: Vdss
Method in brief: (§1)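 Single intravenous dose of 0.5 mg/kg given to rats, formulated in 100% DMSO.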

[14] = Half life in rat at 0.5 mg/kg, iv administered as single dose; format: ADME, organism-based; settings: in vivo; method in brief: as §1
[15] = AUC (infinity) in rat at 10 mg/kg, po; format: ADME, organism-based; set-up: dose 10 mg/kg, time infinity, route oral; settings: in vivo
Method in brief: (§2)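 Rat oral PK at 30 mg/kg (10 mg/kg for one analogue) in 1% Tween 80/2% HPMC/97% water with methanesulfonic acid, pH 2.2.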

Rattus norvegicus [16] = test: fCmax in rat at 10 mg/kg, po; format: ADME, organism-based; settings: in vivo
Method in brief: (§3)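 Rats dosed orally at 30 mg/kg, or 10 mg/kg for one analogue, in 1% Tween 80/2% HPMC/97% water with methanesulfonic acid, pH 2.2.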

[17] = Tmax in rat at 10 mg/kg, po; format: ADME, organism-based; settings: in vivo; method in brief: as §3
[18] = Half life in rat at 10 mg/kg, po; format: ADME, organism-based; settings: in vivo; method in brief: as §3
[19] = Cmax in rat at 10 mg/kg, po; format: ADME, organism-based; set-up: dose 10 mg/kg, route oral; settings: in vivo; method in brief: as §2
[20] = Ratio of fCmax in rat at 10 mg/kg, po to IC50 for rat TRPA1 expressed in tetracycline-inducible T-REx expression system transfected CHO cells by 45Ca2+ uptake assay
Method in brief: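 Rat oral PK dosed at 10 mg/kg in 1% Tween 80/2% HPMC/97% water/methanesulfonic acid pH 2.2. Unbound Cmax divided by rat TRPA1 45Ca2+ IC50.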

[21] = molecular target: T1, Transient receptor potential cation channel subfamily A member 1; test: Agonist activity at human TRPA1 expressed in tetracycline-inducible T-REx expression system transfected CHO cells assessed as increase in Ca2+ influx measured for 2 mins by Fluo-4 dye based FLIPR assay; format: cell-based
Method in brief: (§4)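 FLIPR Tetra Ca2+ flux with Fluo-4 NW dye plus probenecid. Cells were seeded 24 h ahead in medium with […]. Dye loading ran 30 min at 37 °C, then 30 min at RT. Compound was added and agonist signal read for 2 min. Data were expressed as POC of DMSO (low) vs saturating AITC (high: 15 μM human, 200 μM rat) and fitted to a four-parameter equation.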

[22] = molecular target: T2, Transient receptor potential cation channel subfamily A member 1; test: Agonist activity at rat TRPA1 expressed in tetracycline-inducible T-REx expression system transfected CHO cells assessed as increase in Ca2+ influx measured for 2 mins by Fluo-4 dye based FLIPR assay; format: cell-based; method in brief: as §4
[23] = molecular target: Transient receptor potential cation channel subfamily V member 1 (Homo sapiens, UniProt Q8NER1); test: Antagonist activity at human TRPV1 expressed in CHO cells assessed as inhibition of capsaicin-induced Ca2+ influx preincubated for 2.5 mins followed by capsaicin addition measured for 1 min by luminescence assay; format: cell-based
Chain of Transient receptor potential cation channel subfamily V member 1 (Q8NER1 whole entry): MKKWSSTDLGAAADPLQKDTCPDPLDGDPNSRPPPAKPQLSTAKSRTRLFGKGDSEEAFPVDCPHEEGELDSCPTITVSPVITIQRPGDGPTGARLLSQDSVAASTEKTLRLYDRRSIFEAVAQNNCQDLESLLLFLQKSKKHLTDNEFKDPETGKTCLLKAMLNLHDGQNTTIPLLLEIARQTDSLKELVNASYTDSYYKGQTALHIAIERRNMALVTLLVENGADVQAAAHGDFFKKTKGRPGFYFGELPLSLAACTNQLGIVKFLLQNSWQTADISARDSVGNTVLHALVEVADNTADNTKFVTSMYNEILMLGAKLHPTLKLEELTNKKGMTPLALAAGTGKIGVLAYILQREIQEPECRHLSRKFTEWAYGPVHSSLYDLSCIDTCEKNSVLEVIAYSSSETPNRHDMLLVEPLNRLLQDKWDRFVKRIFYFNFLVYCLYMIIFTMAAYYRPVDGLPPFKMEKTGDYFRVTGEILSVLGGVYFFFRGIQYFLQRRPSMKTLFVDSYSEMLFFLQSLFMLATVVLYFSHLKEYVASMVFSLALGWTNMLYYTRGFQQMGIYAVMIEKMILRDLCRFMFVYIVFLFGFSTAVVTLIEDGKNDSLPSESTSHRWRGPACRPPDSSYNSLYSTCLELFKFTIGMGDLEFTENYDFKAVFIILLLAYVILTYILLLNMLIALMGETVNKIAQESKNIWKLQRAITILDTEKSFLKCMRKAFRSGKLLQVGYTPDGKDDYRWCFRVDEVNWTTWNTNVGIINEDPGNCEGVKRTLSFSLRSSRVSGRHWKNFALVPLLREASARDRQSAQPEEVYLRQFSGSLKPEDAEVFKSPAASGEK

[24] = molecular target: Transient receptor potential cation channel subfamily V member 3 (Rattus norvegicus); test: Antagonist activity at rat TRPV3 expressed in tetracycline-inducible T-REx expression system transfected CHO cells assessed as inhibition of […]-induced Ca2+ influx preincubated for 1 min followed by […] addition measured for 1 min by luminescence assay
Rattus norvegicus [25] = test: fCmax in rat at 30 mg/kg, po; format: ADME, organism-based; settings: in vivo; method in brief: as §3
[26] = Cmax in rat at 30 mg/kg, po; format: ADME, organism-based; set-up: dose 30 mg/kg, route oral; settings: in vivo; method in brief: as §2
Rattus norvegicus [27] = test: Unbound clearance in rat at 0.5 mg/kg, iv as single dose; format: ADME, organism-based; settings: in vivo; method in brief: as §1
[28] = AUC (infinity) in rat at 30 mg/kg, po; format: ADME, organism-based; set-up: dose 30 mg/kg, time infinity, route oral; settings: in vivo; method in brief: as §2
[29] = Tmax in rat at 30 mg/kg, po; format: ADME, organism-based; settings: in vivo; method in brief: as §3
[30] = Half life in rat at 30 mg/kg, po; format: ADME, organism-based; settings: in vivo; method in brief: as §3
[31] = Oral bioavailability in rat at 30 mg/kg; format: ADME, organism-based; settings: in vivo; method in brief: as §3
[32] = Ratio of fCmax in rat at 30 mg/kg, po to IC50 for rat TRPA1 expressed in tetracycline-inducible T-REx expression system transfected CHO cells by 45Ca2+ uptake assay

Row | SMILES | IC50 [2] | IC50 [3] | microsomal CLint [4] | microsomal CLint [5] | also measured
1 | Cc1cccc2c(=O)n(CC(=O)NCCc3ccccc3)cnc12 | > 8330 nM | – | – | – | –
2 | Cc1ccc2c(=O)n(CC(=O)NCCc3ccc(Cl)cc3)cnc2c1 | > 4200 nM | > 16700 nM | 829 µL/min/mg | 144 µL/min/mg | –
3 | Cn1cnc2ncn(Cc3noc(CCc4ccc(Cl)cc4)n3)c(=O)c21 | 211 nM | 136 nM | 44 µL/min/mg | 19 µL/min/mg | –
4 | COc1cccc2c(=O)n(CC(=O)NCCc3ccc(Cl)cc3)cnc12 | 1460 nM | 2150 nM | 455 µL/min/mg | 34 µL/min/mg | –
5 | C/C(=C\c1noc(Cn2cnc3ncn(C)c3c2=O)n1)c1ccc(Cl)cc1 | 71 nM | 75 nM | < 14 µL/min/mg | < 14 µL/min/mg | fraction unbound [1]: 0.033; AUC(0-inf) [15]: 117 µM·h; fCmax (Rattus norvegicus [16]): 0.2 µM; Tmax [17]: 2 h; half-life [18]: 10 h; Cmax [19]: 6.5 µM; Ratio [20]: 4; IC50 [8]: 55 nM; IC50 [9]: 63 nM; EC50 [10]: > 40000 nM; EC50 [11]: > 40000 nM
6 | O=C(Cn1cnc2ncccc2c1=O)NCCc1ccc(Cl)cc1 | 1180 nM | 1170 nM | 18 µL/min/mg | < 14 µL/min/mg | –
7 | Cc1cccc2c(=O)n(CC(=O)NCCc3ccc(OC(F)F)cc3)cnc12 | 685 nM | 142 nM | > 399 µL/min/mg | 194 µL/min/mg | EC50 [21]: > 25000 nM; EC50 [22]: > 25000 nM; IC50 [23]: > 20000 nM; IC50 [8]: 2620 nM; IC50 [9]: 6270 nM; EC50 [10]: > 47000 nM; EC50 [11]: > 47000 nM; IC50 [24]: > 20000 nM
8 | Cc1cccc2ncn(CC(=O)NCCc3ccc(Cl)cc3)c(=O)c12 | 70 nM | 112 nM | 736 µL/min/mg | 301 µL/min/mg | –
9 | C/C(=C\c1nc(Cn2cnc3ncccc3c2=O)no1)c1ccc(Cl)cc1 | – | – | – | – | fCmax (Rattus norvegicus [25]): 0.1 µM; Cmax [26]: 8 µM; fraction unbound [1]: 0.012; Vd [13]: 1.4 L/kg; half-life [14]: 4.2 h; AUC(0-inf) [28]: 94.9 µM·h; Tmax [29]: 2.7 h; half-life [30]: 5.1 h; bioavailability [31]: 32%
10 | C/C(=C\c1nc(Cn2cnc3ncn(C)c3c2=O)no1)c1ccc(Cl)cc1 | 165 nM | 274 nM | < 14 µL/min/mg | 76 µL/min/mg | –
11 | O=C(Cn1cnc2cnccc2c1=O)NCCc1ccc(Cl)cc1 | 1710 nM | 1080 nM | 179 µL/min/mg | 14 µL/min/mg | –
12 | Cc1ccnc2ncn(Cc3nc(CCc4ccc(Cl)cc4)no3)c(=O)c12 | 16 nM | 35 nM | > 399 µL/min/mg | 340 µL/min/mg | –
13 | COc1ccccc1CCNC(=O)Cn1cnc2c(C)cccc2c1=O | > 16700 nM | > 16700 nM | – | – | –

The next lines start with results.

Row | IC50 [2] | IC50 [3] | microsomal CLint [4] | microsomal CLint [5] | SMILES | also measured
14 | 41 nM | 21 nM | 131 µL/min/mg | 32 µL/min/mg | O=c1c2cccnc2ncn1Cc1nc(CCc2ccc(Cl)cc2)no1 | fraction unbound [1]: 0.144; Drug metabolism (Liver microsome [6]): metabolite_detected; Drug metabolism (Liver microsome [7]): metabolite_detected; IC50 [8]: 120 nM; IC50 [9]: 376 nM; EC50 [10]: > 40000 nM; EC50 [11]: > 40000 nM; clearance [12]: 98.3 mL/min/kg; Vd [13]: 2 L/kg; half-life [14]: 0.3 h
15 | 802 nM | 358 nM | 706 µL/min/mg | 224 µL/min/mg | Cc1cccc2c(=O)n(CC(=O)NCCc3ccc(Cl)cc3)cnc12 | –
16 | 286 nM | 306 nM | > 399 µL/min/mg | 397 µL/min/mg | O=C(Cn1cnc2c(C(F)(F)F)cccc2c1=O)NCCc1ccc(Cl)cc1 | –
17 | > 16700 nM | > 16700 nM | – | – | COc1cccc(CCNC(=O)Cn2cnc3c(C)cccc3c2=O)c1 | –
18 | > 16700 nM | – | 104 µL/min/mg | 31 µL/min/mg | O=C(Cn1cnc2ccccc2c1=O)NCCc1ccc(Cl)cc1 | –
19 | – | 1370 nM | – | – | COc1ccc(CCNC(=O)Cn2cnc3c(C)cccc3c2=O)cc1 | –
20 | 201 nM | 56 nM | 297 µL/min/mg | 49 µL/min/mg | N#Cc1cccc2c(=O)n(CC(=O)NCCc3ccc(Cl)cc3)cnc12 | –
21 | 1330 nM | 791 nM | 186 µL/min/mg | 40 µL/min/mg | O=C(Cn1cnc2c(F)cccc2c1=O)NCCc1ccc(Cl)cc1 | –
22 | 156 nM | 89 nM | 122 µL/min/mg | 35 µL/min/mg | O=c1c2cccnc2ncn1Cc1noc(CCc2ccc(Cl)cc2)n1 | fCmax (Rattus norvegicus [25]): 1 µM; Cmax [26]: 10.3 µM; fraction unbound [1]: 0.093; IC50 [8]: 411 nM; IC50 [9]: 1580 nM; EC50 [10]: > 40000 nM; EC50 [11]: > 40000 nM; clearance [12]: 36.7 mL/min/kg; CL free (Rattus norvegicus [27]): 400 mL/min/kg; Vd [13]: 1 L/kg; half-life [14]: 0.4 h; AUC(0-inf) [28]: 19.2 µM·h; Tmax [29]: 0.5 h; half-life [30]: 4 h; bioavailability [31]: 52%; Ratio [32]: 3
23 | 265 nM | 287 nM | – | – | Cc1ccc2ncn(CC(=O)NCCc3ccc(Cl)cc3)c(=O)c2c1 | –
24 | 41 nM | 31 nM | 94 µL/min/mg | 56 µL/min/mg | O=c1c2cccnc2ncn1Cc1nc(CC(F)c2ccc(Cl)cc2)no1 (racemic) | –
